Measured values from ChEMBL document CHEMBL2150968, “Development of a bifunctional chelating agent containing isothiocyanate residue for one step F-18 labeling of peptides and application for RGD labeling” (Bioorg Med Chem, 2012).

How the values were obtained:
Muscle tissue [1] = assay: Drug uptake in muscle of BALB/c nude mouse xenografted with human U87MG cells over expressing […] integrin at 0.148 MBq/0.1 mL after 60 mins by gamma counting in presence of 3 mg/kg c(RGDyk); type: ADME, organism-based, U-87MG ATCC; parameters: dose 3 mg/kg; conditions: in vivo, 1 h
Outline: (§1)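 Male BALB/c nude mice received 2 × 10^5 U87MG human glioma cells s.c. in the right shoulder, 11 days before tracer. Tracer was given by tail vein; blocking groups were co-injected with cold c(RGDyK) 3 mg/kg. Mice were killed at 60 min; organs and blood were weighed and gamma counted, and %ID/g was calculated. n = 8; Student's t-test.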

Muscle tissue [2] = assay: Drug uptake in muscle of BALB/c nude mouse xenografted with human U87MG cells over expressing […] integrin at 0.148 MBq/0.1 mL, iv after 60 mins by gamma counting; type: ADME, organism-based, U-87MG ATCC; conditions: in vivo, 1 h; outline: as §1
Stomach [3] = assay: Drug uptake in stomach of BALB/c nude mouse xenografted with human U87MG cells over expressing […] integrin at 0.148 MBq/0.1 mL, iv after 60 mins by gamma counting; type: ADME, organism-based, U-87MG ATCC; conditions: in vivo, 1 h; outline: as §1
Pancreas [4] = assay: Drug uptake in pancreas of BALB/c nude mouse xenografted with human U87MG cells over expressing […] integrin at 0.148 MBq/0.1 mL after 60 mins by gamma counting in presence of 3 mg/kg c(RGDyk); type: ADME, organism-based, U-87MG ATCC; parameters: dose 3 mg/kg; conditions: in vivo, 1 h; outline: as §1
Liver [5] = assay: Drug uptake in liver of BALB/c nude mouse xenografted with human U87MG cells over expressing […] integrin at 0.148 MBq/0.1 mL, iv after 60 mins by gamma counting; type: ADME, organism-based, U-87MG ATCC; conditions: in vivo, 1 h; outline: as §1
Blood [6] = assay: Drug uptake in blood of BALB/c nude mouse xenografted with human U87MG cells overexpressing […] integrin at 0.148 MBq/0.1 mL after 60 mins by gamma counting in presence of 3 mg/kg c(RGDyk); type: ADME, organism-based, U-87MG ATCC; parameters: dose 3 mg/kg; conditions: in vivo, 1 h; outline: as §1
Spleen [7] = assay: Drug uptake in spleen of BALB/c nude mouse xenografted with human U87MG cells over expressing […] integrin at 0.148 MBq/0.1 mL after 60 mins by gamma counting in presence of 3 mg/kg c(RGDyk); type: ADME, organism-based, U-87MG ATCC; parameters: dose 3 mg/kg; conditions: in vivo, 1 h; outline: as §1
Urinary bladder = assay: Drug uptake in bladder of BALB/c nude mouse xenografted with human U87MG cells over expressing […] integrin at 11.1 MBq/0.1 mL, iv after 1 to 2 hrs by PET/CT imaging; type: ADME, organism-based, U-87MG ATCC; conditions: in vivo
Outline: (§2)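 Glioma-xenografted BALB/c nude mice were injected by tail vein; inhibition groups were co-injected with cold c(RGDyK) 3 mg/kg. Under 2% isoflurane, dynamic small-animal PET/CT was acquired at 1 and 2 h, with decay-corrected images. SUV = tissue activity concentration (MBq/mL) / (injected dose (MBq) / body weight (g)). Normal tissue reference was the left shoulder.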

[8] = Drug uptake in human U87MG cells over expressing […] integrin xenografted in BALB/c nude mouse tumor at 0.148 MBq/0.1 mL after 1 hr by gamma counting in presence of 3 mg/kg c(RGDyk); type: ADME, organism-based, Neoplasm, U-87MG ATCC; parameters: dose 3 mg/kg; conditions: in vivo; outline: as §1
Kidney [9] = assay: Drug uptake in kidney of BALB/c nude mouse xenografted with human U87MG cells over expressing […] integrin at 0.148 MBq/0.1 mL after 60 mins by gamma counting in presence of 3 mg/kg c(RGDyk); type: ADME, organism-based, U-87MG ATCC; parameters: dose 3 mg/kg; conditions: in vivo, 1 h; outline: as §1
Kidney [10] = assay: Drug uptake in kidney of BALB/c nude mouse xenografted with human U87MG cells over expressing […] integrin at 0.148 MBq/0.1 mL, iv after 60 mins by gamma counting; type: ADME, organism-based, U-87MG ATCC; conditions: in vivo, 1 h; outline: as §1
Liver [11] = assay: Drug uptake in liver of BALB/c nude mouse xenografted with human U87MG cells over expressing […] integrin at 0.148 MBq/0.1 mL after 60 mins by gamma counting in presence of 3 mg/kg c(RGDyk); type: ADME, organism-based, U-87MG ATCC; parameters: dose 3 mg/kg; conditions: in vivo, 1 h; outline: as §1
Bone [12] = assay: Drug uptake in bone of BALB/c nude mouse xenografted with human U87MG cells over expressing […] integrin at 0.148 MBq/0.1 mL, iv after 60 mins by gamma counting; type: ADME, organism-based, Bone element, U-87MG ATCC; conditions: in vivo, 1 h; outline: as §1
Pancreas [13] = assay: Drug uptake in pancreas of BALB/c nude mouse xenografted with human U87MG cells over expressing […] integrin at 0.148 MBq/0.1 mL, iv after 60 mins by gamma counting; type: ADME, organism-based, U-87MG ATCC; conditions: in vivo, 1 h; outline: as §1
Heart [14] = assay: Drug uptake in heart of BALB/c nude mouse xenografted with human U87MG cells over expressing […] integrin at 0.148 MBq/0.1 mL, iv after 60 mins by gamma counting; type: ADME, organism-based, U-87MG ATCC; conditions: in vivo, 1 h; outline: as §1
Bone [15] = assay: Drug uptake in bone of BALB/c nude mouse xenografted with human U87MG cells over expressing […] integrin at 0.148 MBq/0.1 mL after 60 mins by gamma counting in presence of 3 mg/kg c(RGDyk); type: ADME, organism-based, Bone element, U-87MG ATCC; parameters: dose 3 mg/kg; conditions: in vivo, 1 h; outline: as §1
Lung [16] = assay: Drug uptake in lung of BALB/c nude mouse xenografted with human U87MG cells over expressing […] integrin at 0.148 MBq/0.1 mL, iv after 60 mins by gamma counting; type: ADME, organism-based, U-87MG ATCC; conditions: in vivo, 1 h; outline: as §1
Heart [17] = assay: Drug uptake in heart of BALB/c nude mouse xenografted with human U87MG cells over expressing […] integrin at 0.148 MBq/0.1 mL after 60 mins by gamma counting in presence of 3 mg/kg c(RGDyk); type: ADME, organism-based, U-87MG ATCC; parameters: dose 3 mg/kg; conditions: in vivo, 1 h; outline: as §1
Blood [18] = assay: Drug uptake in blood of BALB/c nude mouse xenografted with human U87MG cells over expressing […] integrin at 0.148 MBq/0.1 mL, iv after 60 mins by gamma counting; type: ADME, organism-based, U-87MG ATCC; conditions: in vivo, 1 h; outline: as §1
Spleen [19] = assay: Drug uptake in spleen of BALB/c nude mouse xenografted with human U87MG cells over expressing […] integrin at 0.148 MBq/0.1 mL, iv after 60 mins by gamma counting; type: ADME, organism-based, U-87MG ATCC; conditions: in vivo, 1 h; outline: as §1
[20] = Stability of the compound in human serum for 4 hrs by ITLC-SG analysis; type: ADME, cell-free
Outline: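 Labeled conjugate was incubated in human serum at 37 °C for 240 min. Decomposition was checked by ITLC-SG; unbound [18F]AlF stays at the origin, the labeled peptide runs to the solvent front.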

[21] = Drug uptake in human U87MG cells overexpressing […] integrin xenografted in BALB/c nude mouse tumor at 11.1 MBq/0.1 mL after 1 hr by PET/CT imaging in presence of 3 mg/kg c(RGDyk); type: ADME, organism-based, Neoplasm, U-87MG ATCC; parameters: dose 3 mg/kg; conditions: in vivo; outline: as §2
[22] = Drug uptake in human U87MG cells over expressing […] integrin xenografted in BALB/c nude mouse tumor at 11.1 MBq/0.1 mL, iv after 1 hr by PET/CT imaging; type: ADME, organism-based, Neoplasm, U-87MG ATCC; conditions: in vivo; outline: as §2
Stomach [23] = assay: Drug uptake in stomach of BALB/c nude mouse xenografted with human U87MG cells over expressing […] integrin at 0.148 MBq/0.1 mL after 60 mins by gamma counting in presence of 3 mg/kg c(RGDyk); type: ADME, organism-based, U-87MG ATCC; parameters: dose 3 mg/kg; conditions: in vivo, 1 h; outline: as §1
[24] = Drug uptake in human U87MG cells over expressing […] integrin xenografted BALB/c nude mouse tumor at 0.148 MBq/0.1 mL, iv after 60 mins by gamma counting; type: ADME, organism-based, Neoplasm, U-87MG ATCC; conditions: in vivo, 1 h; outline: as §1
Intestine [25] = assay: Drug uptake in intestine of BALB/c nude mouse xenografted with human U87MG cells over expressing […] integrin at 0.148 MBq/0.1 mL, iv after 60 mins by gamma counting; type: ADME, organism-based, U-87MG ATCC; conditions: in vivo, 1 h; outline: as §1
Lung [26] = assay: Drug uptake in lung of BALB/c nude mouse xenografted with human U87MG cells over expressing […] integrin at 0.148 MBq/0.1 mL after 60 mins by gamma counting in presence of 3 mg/kg c(RGDyk); type: ADME, organism-based, U-87MG ATCC; parameters: dose 3 mg/kg; conditions: in vivo, 1 h; outline: as §1
[27] = Drug uptake in human U87MG cells overexpressing alphavbeta3 integrin xenografted in BALB/c nude mouse tumor at 11.1 MBq/0.1 mL after 2 hrs by PET/CT imaging in presence of 3 mg/kg c(RGDyk); conditions: in vivo
[28] = Drug uptake in human U87MG cells over expressing […] integrin xenografted in BALB/c nude mouse tumor at 11.1 MBq/0.1 mL, iv after 2 hrs by PET/CT imaging; type: ADME, organism-based, Neoplasm, U-87MG ATCC; conditions: in vivo; outline: as §2
Intestine [29] = assay: Drug uptake in intestine of BALB/c nude mouse xenografted with human U87MG cells over expressing […] integrin at 0.148 MBq/0.1 mL after 60 mins by gamma counting in presence of 3 mg/kg c(RGDyk); type: ADME, organism-based, U-87MG ATCC; parameters: dose 3 mg/kg; conditions: in vivo, 1 h; outline: as §1
[30] = Chemical stability of the compound after 4 hrs by ITLC-SG analysis; type: physicochemical
Outline: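 After Al18F labeling (pH 4 sodium acetate buffer, 110 °C, 10 min), stability of the labeled conjugate was followed in the labeling medium at room temperature for 240 min. Decomposition was checked by ITLC-SG; unbound [18F]AlF stays at the origin, the labeled peptide runs to the solvent front.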

- Drug uptake (Muscle tissue [1]): Not Active
- Drug uptake (Muscle tissue [2]): Active
- Drug uptake (Stomach [3]): Active
- Drug uptake (Pancreas [4]): Not Active
- Drug uptake (Liver [5]): Active
- Drug uptake (Blood [6]): Not Active
- Drug uptake (Spleen [7]): Not Active
- Drug uptake (Urinary bladder): Active
- Drug uptake [8]: 1.33 % ID/g
- Drug uptake (Kidney [9]): Not Active
- Drug uptake (Kidney [10]): Active
- Drug uptake (Liver [11]): Not Active
- Drug uptake (Bone [12]): Active
- Drug uptake (Pancreas [13]): Active
- Drug uptake (Heart [14]): Active
- Drug uptake (Bone [15]): Not Active
- Drug uptake (Lung [16]): Active
- Drug uptake (Heart [17]): Not Active
- Drug uptake (Blood [18]): Active
- Drug uptake (Spleen [19]): Active
- remaining at 4 h [20]: > 95%
- SUV [21]: 0.72
- SUV [22]: 7.42
- Drug uptake (Stomach [23]): Not Active
- Drug uptake [24]: 4.41 % ID/g
- Drug uptake (Intestine [25]): Active
- Drug uptake (Lung [26]): Not Active
- SUV [27]: 0.42
- SUV [28]: 3.77
- Drug uptake (Intestine [29]): Not Active
- remaining at 4 h [30]: > 95%
Structure (SMILES): N=C(N)NCCC[C@@H]1NC(=O)[C@H](CCCCNC(=S)Nc2ccc(CN3CCN4CCN(CC3)CC(=O)[O][Al]([18F])[O]C(=O)C4)cc2)NC(=O)[C@@H](Cc2ccc(O)cc2)NC(=O)[C@H](CC(=O)O)NC(=O)CNC1=O
